Activity calls are given as the source filed them.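 The calls were made as follows, unless noted: active = GFP response above 150% of the DMSO level; inconclusive = fewer than 70 events counted for a yeast strain; inactive = the rest.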
Columns and labels:
[1] = hit retest on RPL19A-GFP reporter strain – cell-based, S. cerevisiae, flow cytometry, cherry picks, mother/daughter gates, confirmation (AID 2270;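 active = GFP response below 50% of the DMSO control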); conditions: 3 h, at 10 µM, stronger effect = lower value, 100 = same GFP as DMSO wells
[2] = yeast TOR pathway reporter LAP4-GFP change – cell-based, cherry picks, flow cytometry, mother/daughter gates, confirmation (AID 2271;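 active = GFP response above 150% of the DMSO control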;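 also: ratio of sample to DMSO plate mean so 100% equals DMSO level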); conditions: S. cerevisiae LAP4-GFP strain, 3 h, at 10 µM, stronger effect = higher value, 100 means same as DMSO control
Summary of the method: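 System: GFP-fusion yeast strain; Incubation: compound exposure 3 h at 30 °C, end-over-end rotation; Measured by: GFP by flow cytometry; Read-out: median GFP fluorescence as percent of plate-mean DMSO wells; Medium: synthetic complete (SC) yeast growth medium; Compound: single test-compound dose, 10 µM final; Benchmarks: DMSO-only negative wells, rapamycin 400 ng/mL positive wells.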

[3] = TOR pathway reporter MEP2-GFP, retest of hits – S. cerevisiae, flow cytometry GFP, cherry picks, confirmation (AID 2272;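 active = GFP response above 150% of the DMSO control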;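 also: ratio of well signal to plate DMSO mean so 100% equals DMSO level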); conditions: S. cerevisiae MEP2-GFP strain, 3 h, at 10 µM, stronger effect = higher value
[4] = yeast AGP1-GFP fluorescence change, single-dose – cell-based, flow cytometry, S. cerevisiae, cherry picks, confirmation (AID 2273);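 also: median GFP channel fluorescence over the whole cell population gate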; conditions: S. cerevisiae AGP1-GFP strain, 3 h, at 10 µM
[5] = TOR pathway CIT2 reporter hit retest – S. cerevisiae, GFP fusion, cherry picks, mother/daughter gates, confirmation (AID 2274); conditions: S. cerevisiae CIT2-GFP strain, flow cytometry, 3 h, at 10 µM, stronger effect = higher value
[6] = measured here: daughter cell gate
[7] = measured here: mother cell gate
[8] = measured here: daughter cell gate response
[9] = measured here: mother cell gate response

Compound | GFP response vs DMSO [1] | GFP response vs DMSO [1, 6] | GFP response vs DMSO [1, 7] | GFP response relative to DMSO [2] | GFP response relative to DMSO [2, 8] | GFP response relative to DMSO [2, 9] | GFP response vs DMSO [3] | GFP response, % of DMSO [4] | GFP response, % of DMSO [5] | GFP response, % of DMSO [5, 6] | GFP response, % of DMSO [5, 7]
O=C(CN1C(=O)c2cccc3cccc(c23)C1=O)N1CCCCCC1 | 102% (inactive) | 101% | 101% | 97% (inactive) | 94.2% | 98.4% | 94.7% (inactive) | 100% (inactive) | 100% (inactive) | 101% | 101%
CCc1nnc(NC(=O)c2nc(S(=O)(=O)Cc3ccc(C)cc3)ncc2Cl)s1 | 98.2% (inactive) | 99.1% | 98.6% | 105% (inactive) | 105% | 102% | 102% (inactive) | 103% (inactive) | 101% (inactive) | 102% | 99.1%
O=C(O)Cn1cc(/C=C/[N+](=O)[O-])c2ccccc21 | 97.6% (inactive) | 98.4% | 97.2% | 102% (inactive) | 101% | 100% | 100% (inactive) | 93.9% (inactive) | 99.7% (inactive) | 99.1% | 99.7%
COc1cc(-c2nc3ccccn3c2NCC2CCCO2)ccc1O (stereo unspecified) | 102% (inactive) | 106% | 102% | 93% (inactive) | 95% | 88.7% | 106% (inactive) | 103% (inactive) | 106% (inactive) | 108% | 104%
O=C(O)CSC1CC(=O)N(c2cccc(Cl)c2)C1=O (stereo unspecified) | 96.7% (inactive) | 97.3% | 94.6% | 104% (inactive) | 101% | 104% | 110% (inactive) | 101% (inactive) | 104% (inactive) | 105% | 104%
O=C(/C=C/c1c(F)cccc1Cl)c1ccc(O)cc1 | 94.3% (inactive) | 94% | 94.6% | 144% (inactive) | 137% | 152% | 105% (inactive) | 105% (inactive) | 94.7% (inactive) | 93.7% | 93.7%
Cn1nnnc1N=N/C(=N/Nc1ccccc1)c1ccccc1 | 97.6% (inactive) | 96.1% | 97.3% | 110% (inactive) | 107% | 115% | 94.7% (inactive) | 89.5% (inactive) | 87.2% (inactive) | 88.4% | 85.8%
O=C(NN1C(=O)/C(=C\c2ccc(O)c([N+](=O)[O-])c2)SC1=S)c1ccccc1Cl | 97.4% (inactive) | 95.9% | 95.8% | 126% (inactive) | 106% | 129% | 123% (inactive) | 69.8% (inactive) | 107% (inactive) | 99.1% | 106%
CNC(=O)c1c(O)c2cccc3c2n(c1=O)CC3 | 102% (inactive) | 99.1% | 103% | 94.2% (inactive) | 90.7% | 94.6% | 97.5% (inactive) | 100% (inactive) | 93.5% (inactive) | 90.9% | 93.3%
CCCCNC(=O)c1c(O)c2cccc3c2n(c1=O)CCC3 | 98.8% (inactive) | 98.4% | 99.8% | 97.4% (inactive) | 95.6% | 100% | 100% (inactive) | 100% (inactive) | 97.8% (inactive) | 96.5% | 97.7%
Nc1cccnc1S(=O)(=O)c1cccc(C(F)(F)F)c1 | 97.6% (inactive) | 97.1% | 97.2% | 96.7% (inactive) | 97.6% | 94% | 102% (inactive) | 98.9% (inactive) | 96.9% (inactive) | 99.1% | 93.8%
CCOc1cc(C(=S)N2CCCCC2)ccc1OS(=O)(=O)c1ccc(Cl)cc1 | 96.5% (inactive) | 96.1% | 96.5% | 102% (inactive) | 101% | 105% | 103% (inactive) | 105% (inactive) | 100% (inactive) | 99.3% | 98.2%
CCN1CCN(C(=O)C2CCN(c3nnc(C)c4c(C)n(-c5ccc(C)cc5)nc34)CC2)CC1 | 97.2% (inactive) | 96.5% | 97.8% | 102% (inactive) | 101% | 101% | 104% (inactive) | 106% (inactive) | 99.3% (inactive) | 102% | 98%
O=C1CC(SCCO)C(=O)N1c1ccc(Oc2ccccc2)cc1 (stereo unspecified) | 99.7% (inactive) | 98.7% | 101% | 103% (inactive) | 105% | 104% | 104% (inactive) | 103% (inactive) | 104% (inactive) | 101% | 106%
Cc1ccc(S(=O)(=O)N(Cc2ccc(F)cc2)Cc2ccco2)cc1 | 97.6% (inactive) | 96.7% | 97.7% | 102% (inactive) | 105% | 104% | 103% (inactive) | 97.9% (inactive) | 97.2% (inactive) | 99.3% | 98.2%
O=[N+]([O-])c1ccc(N=Nc2c(Cl)cc(O)cc2Cl)cc1 | 91.9% (inactive) | 84.8% | 85.2% | 252% (active) | 150% | 230% | 112% (inactive) | 91.4% (inactive) | 96.4% (inactive) | 96.4% | 82.8%
Cc1ccc(N2C(=O)C(Cl)=C(NCc3ccccc3)C2=O)c(C)c1 | 96.2% (inactive) | 95.2% | 97% | 106% (inactive) | 104% | 107% | 101% (inactive) | 100% (inactive) | 94.4% (inactive) | 95.6% | 94.4%
CCn1c2ccccc2c2cc(/C=N/n3cn[nH]c3=S)ccc21 | 93.6% (inactive) | 91.6% | 93.3% | 139% (inactive) | 128% | 141% | 97.2% (inactive) | 94.3% (inactive) | 87.5% (inactive) | 86.9% | 84.8%
O=C1c2ccsc2SCCN1Cc1ccc(F)cc1 | 97% (inactive) | 94.4% | 100% | 111% (inactive) | 110% | 113% | 90.5% (inactive) | 97.3% (inactive) | 100% (inactive) | 103% | 89.5%
CCOC(=O)c1ccc(NC(=O)CCc2nc(-c3ccc(Cl)cc3)no2)cc1 | 99.4% (inactive) | 100% | 101% | 99.2% (inactive) | 99.2% | 100% | 98.3% (inactive) | 95.4% (inactive) | 105% (inactive) | 105% | 104%
Cc1cccc(CSCc2ccc(C(=O)NC(C)C)o2)c1 | 101% (inactive) | 98.1% | 101% | 99.5% (inactive) | 95.9% | 99.4% | 96.8% (inactive) | 101% (inactive) | 102% (inactive) | 103% | 99.3%
O=C(NCCCSc1ccccc1)c1cc(Cl)ccc1O | 100% (inactive) | 98% | 102% | 108% (inactive) | 104% | 110% | 104% (inactive) | 90.5% (inactive) | 96.4% (inactive) | 96.4% | 94.5%
C/C(=N\NC(=O)c1ccc(Cl)cc1)c1cccc(NC(=O)C(C)C)c1 | 95.8% (inactive) | 95.1% | 95.8% | 99.2% (inactive) | 99.2% | 97.2% | 96.2% (inactive) | 97.2% (inactive) | 101% (inactive) | 101% | 101%
CN(C)S(=O)(=O)c1cc(NC(=O)CN2CCOCC2)ccc1Cl | 97.6% (inactive) | 97.3% | 97.7% | 95.3% (inactive) | 99% | 96.4% | 97.2% (inactive) | 97.3% (inactive) | 100% (inactive) | 99.3% | 102%
CN1CC(=O)NC1=NC(=O)C12CC3CC(CC(C3)C1)C2 | 95% (inactive) | 93.9% | 96% | 102% (inactive) | 97.9% | 103% | 97.5% (inactive) | 92.3% (inactive) | 93.5% (inactive) | 94.6% | 92.1%
[O-][n+]1cccc2c(Br)cc(Br)c(O)c21 | 98.2% (inactive) | 99.6% | 95.6% | 258% (active) | 215% | 251% | 178% (active) | 112% (inactive) | 101% (inactive) | 103% | 95.7%
